Data from paper PMC5331736 (Drug testing and analysis, 2014).

How the values were obtained:
[1] = biological target: dopamine transporters (DAT) (Rattus norvegicus, UniProt P23977); experiment: Release assay at DAT, [3H]MPP+ preloaded rat brain synaptosomes; assay type: biochemical; details: (EC50 at DAT)^−1/(EC50 at SERT)^−1; higher value indicates greater DAT selectivity
Summary of the method: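 Male Sprague-Dawley rat (250–300 g) brain synaptosomes. DAT substrate was 9 nM [3H]MPP+ and SERT substrate 5 nM [3H]5-HT. Buffers held 1 μM reserpine, with unlabelled blockers of competing transporters. Synaptosomes were preloaded for 1 h in Krebs-phosphate buffer, then added to test compound. Filtration stopped release, and retained radioactivity was counted. The ratio comes from dose-response EC50s; N = 3–4, triplicate.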

[2] = biological target: 5-HT transporters (SERT) (Rattus norvegicus, UniProt P31652); experiment: Release assay at SERT, [3H]5-HT preloaded rat brain synaptosomes; assay type: biochemical; details: for releasing efficacy at SERT (in words): rat brain tissue
5-HT transporters (SERT), sequence (P31652 whole entry): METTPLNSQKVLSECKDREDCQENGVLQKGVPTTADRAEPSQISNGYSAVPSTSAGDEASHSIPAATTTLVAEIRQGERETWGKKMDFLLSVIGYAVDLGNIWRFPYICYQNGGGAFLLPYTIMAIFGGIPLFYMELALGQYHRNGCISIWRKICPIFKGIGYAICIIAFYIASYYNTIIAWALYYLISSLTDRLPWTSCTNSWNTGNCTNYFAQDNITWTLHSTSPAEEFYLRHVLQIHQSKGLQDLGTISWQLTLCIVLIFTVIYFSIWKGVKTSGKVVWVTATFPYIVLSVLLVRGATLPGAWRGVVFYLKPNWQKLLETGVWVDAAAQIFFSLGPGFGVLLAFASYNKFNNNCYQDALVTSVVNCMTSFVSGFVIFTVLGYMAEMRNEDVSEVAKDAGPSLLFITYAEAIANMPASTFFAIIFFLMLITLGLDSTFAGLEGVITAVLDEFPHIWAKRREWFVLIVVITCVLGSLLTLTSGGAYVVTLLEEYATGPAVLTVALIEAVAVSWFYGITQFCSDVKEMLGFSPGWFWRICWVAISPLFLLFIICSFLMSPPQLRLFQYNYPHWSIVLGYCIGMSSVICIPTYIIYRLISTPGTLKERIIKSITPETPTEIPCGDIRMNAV
Summary of the method: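 Synaptosomes came from male Sprague-Dawley rat (250–300 g) brains after CO2 euthanasia. They were preloaded to steady state (1 h) with 5 nM [3H]5-HT in Krebs-phosphate buffer containing 1 μM reserpine, plus unlabelled blockers for the other transporters. Preloaded synaptosomes were added to test compound dilutions, and release was stopped by vacuum filtration. Retained radioactivity was measured by scintillation counting. Dose-response; mean ± SD, N = 3–4, triplicate.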

[3] = cis to trans isomerization in solution; assay type: physicochemical; details: acetonitrile only
[4] = biological target: SERT (Rattus norvegicus, UniProt P31652); experiment: Uptake blocking at SERT; assay type: biochemical; details: subsequent experiments, data not shown
SERT, sequence (P31652 whole entry): as above

dopamine transporters (DAT), sequence (P23977 whole entry): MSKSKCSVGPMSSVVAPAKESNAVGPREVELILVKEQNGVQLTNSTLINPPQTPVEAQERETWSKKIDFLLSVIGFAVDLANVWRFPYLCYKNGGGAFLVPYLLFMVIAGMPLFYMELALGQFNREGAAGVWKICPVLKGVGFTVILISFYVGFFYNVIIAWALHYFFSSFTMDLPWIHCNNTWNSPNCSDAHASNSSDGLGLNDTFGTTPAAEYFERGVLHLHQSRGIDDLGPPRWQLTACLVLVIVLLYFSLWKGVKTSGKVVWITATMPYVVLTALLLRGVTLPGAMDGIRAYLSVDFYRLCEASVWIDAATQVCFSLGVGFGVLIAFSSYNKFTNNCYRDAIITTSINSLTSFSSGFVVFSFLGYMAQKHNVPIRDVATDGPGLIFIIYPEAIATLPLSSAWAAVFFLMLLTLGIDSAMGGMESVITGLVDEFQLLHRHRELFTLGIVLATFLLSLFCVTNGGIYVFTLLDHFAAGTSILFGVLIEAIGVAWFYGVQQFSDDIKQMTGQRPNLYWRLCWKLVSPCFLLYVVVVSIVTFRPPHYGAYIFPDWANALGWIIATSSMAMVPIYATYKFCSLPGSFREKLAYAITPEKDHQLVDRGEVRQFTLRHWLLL

Compound	DAT/SERT ratio [1]	releasing efficacy at SERT (in words) [2]	cis to trans isomerization [3]	maximal release at SERT ([2]; efficacy, % of maximal release)	uptake blocker efficacy at SERT [4]
C[C@@H]1N=C(N)O[C@@H]1c1ccc2c(c1)OCO2 (racemic) [Cis-MDMAR, (±)-cis-3′,4′-Methylenedioxy-4-methylaminorex]	4.3	fully efficacious releasing agents	Isomerization did not occur		
CNC(C)Cc1ccc2c(c1)OCO2 (single isomer, unassigned; (+)) [(+)-MDMA, (+)-3,4-methylenedioxymethamphetamine]	0.6				
Cc1ccc([C@@H]2OC(N)=N[C@H]2C)cc1 (relative stereo) [Trans-DMAR, trans-4,4′-dimethylaminorex]	2.5	partial releasing activity		75%	fully efficacious as an uptake blocker
Cc1ccc([C@H]2OC(N)=N[C@H]2C)cc1 (relative stereo) [Cis-DMAR, cis-4,4′-dimethylaminorex]	1.6	fully efficacious releasing agents			
C[C@@H]1N=C(N)O[C@H]1c1ccc2c(c1)OCO2 (racemic) [Trans-MDMAR, (±)-trans-3′,4′-Methylenedioxy-4-methylaminorex]	2.0	fully efficacious releasing agents			
